# Calb biofilm kill = clotrimazole potentiators killing C. albicans biofilm, primary screen, 4-compound mixtures; C. albicans biofilm persisters + clotrimazole, fluorescence viability; primary screen in compound mixtures of four per well; inhibition, % at 7.6 µM; 120,000 tested, 0.02% active;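 active = inhibition above 30.3% in the primary screen of four-compound pools, then above 30% when the compound was retested; inconclusive = passed the primary limit but could not be retested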;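 also: compounds exposed to preformed 24 h biofilms for 48 h; 0% = untreated biofilm control and 100% = clotrimazole plus chlorhexidine kill blank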
#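 Test system: C. albicans biofilms. Buffer or medium: RPMI/MOPS medium, pH 7.0. Timing: 48 h compound exposure at 37 °C. Technique: Alamar Blue fluorescence. Evaluation: percent inhibition of biofilm viability.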
# ROMK mod = ROMK potassium channel modulators, primary screen, cell-based, thallium flux, MLSMR library | ATP-sensitive inward rectifier potassium channel 1 (Homo sapiens), P48048 | Tet-inducible ROMK, thallium flux fluorescence; actives lie on both sides | B-score at 10 µM | 130,000 tested, 2% active;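 active = signal ratio slope over the read window, or its plate-corrected B-score, at least 3 SD from the plate mean, either direction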;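 also: B-score of the F/F0 ratio slope over 7 to 12 s after thallium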
# Target sequence (P48048 whole entry, looked up): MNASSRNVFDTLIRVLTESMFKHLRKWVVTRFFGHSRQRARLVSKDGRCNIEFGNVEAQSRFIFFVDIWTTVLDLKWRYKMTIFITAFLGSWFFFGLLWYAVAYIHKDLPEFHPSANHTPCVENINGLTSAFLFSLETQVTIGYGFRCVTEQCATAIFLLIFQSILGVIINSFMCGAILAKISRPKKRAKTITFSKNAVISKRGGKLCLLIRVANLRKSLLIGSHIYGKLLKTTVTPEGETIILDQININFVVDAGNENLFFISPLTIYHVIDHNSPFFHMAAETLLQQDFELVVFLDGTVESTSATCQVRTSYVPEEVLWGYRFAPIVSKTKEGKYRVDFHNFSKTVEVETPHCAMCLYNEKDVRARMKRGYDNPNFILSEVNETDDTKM
# ROMK hit retest = ROMK channel modulator hit retest, confirmation, cell-based, thallium flux, duplicate, resupplied hits. AID 1917, 2009. fluorescence ratio; active compounds read low. normalized thallium flux (F/F0 slope) at 10 µM. 3,000 tested, 54% active. shares compounds with ROMK mod;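 active = Flux at 10 µM at least 3 SD below or above vehicle control mean in one or both replicates; inconclusive = no clear call, values can overlap the other calls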
# Starred values were filed as active, the others as inactive; ? = inconclusive; / = no result given. The sample as a whole holds a higher share of hits than the screen did.
SMILES,Calb biofilm kill,ROMK mod,ROMK hit retest
COc1cccc(CNCCc2c[nH]c3ccccc23)c1OC,9.4,-0.156,/
CN1C(=O)C(=Cc2ccc(Sc3ccccc3)o2)C(=O)N(C)C1=O,4.1,-5.58*,0.0565*
CC1(CCl)CN1S(=O)(=O)c1ccccc1 (configuration not stated),19.2,/,/
COc1ccc(C2c3c(nc(C)[nH]c3=O)Oc3c2c(=O)oc2ccccc32)cc1 (configuration not stated),27.8,0.689,/
O=C1C2CCCC1C(N1CCCC1)CC2 (configuration not stated),7.6,0.244,/
COc1ccccc1C1C([N+](=O)[O-])=C(N)Oc2c1c(=O)oc1ccccc21 (configuration not stated),15.9,0.888,/
NC(=O)c1cn(C2OC(CO)C(O)C2O)c2ncnc(N)c12 (configuration not stated),5.8,4.01*,0.0924
C1CCC2S[C@H]3CCCCC3NC2C1 (some centres not stated),18.4,-0.277,/
C=CCN1C(=O)/C(=C/c2cc(C)n(-c3cccnc3)c2C)C(=O)NC1=S,7.6,-2.85*,0.0669*
CN1C(=O)C(=Cc2ccccc2Oc2ccc(Cl)cc2)C(=O)N(C)C1=O,/,/,0.0842
CCOc1ccc(N2C(=O)NC(=O)/C(=C\c3ccc(N4CCCCC4)o3)C2=O)cc1,14.0,/,0.044*
CCOC(=O)c1nc2ccccc2c(=O)n1-c1ccc(C)cc1C,17.6,/,/
NC1=Nc2ccccc2Oc2ccccc21,/,/,0.0478*
CCOc1cc(CNCCc2c[nH]c3ccccc23)cc(Cl)c1OC,5.4,-3.17*,0.0611*
COc1ccc(C(=O)Oc2cccc3cccnc23)cc1S(=O)(=O)N1CCOCC1,6.5,-0.182,/
CCC(=NCc1ccco1)c1c(O)n(C2CCCCC2)c(=O)[nH]c1=O,/,-3.99*,0.0536*
CCOC(=O)C(O)(c1ccc(N(CC)C(=O)COc2ccccc2)cc1)C(F)(F)F (configuration not stated),7.1,/,/
CCC(=NCc1cccnc1)c1c(O)n(C2CCCCC2)c(=O)[nH]c1=O,/,-2.15,/
CCC(CO)NC(=O)C1C=C2c3cccc4[nH]cc(c34)CC2N(C)C1 (configuration not stated),16.8,/,/
NC(=O)c1c(NC(=O)c2ccc(S(=O)(=O)N(CCCl)CCCl)cc2)sc2c1CCCCC2,12.1,1.21,/
C=CCN1C(=O)/C(=C\c2ccc(N3CCOCC3)o2)C(=O)NC1=S,5.7,-4.74*,0.052*
Nc1ccccc1-[n+]1c(-c2ccccc2)cc(-c2ccccc2)cc1-c1ccccc1,-3.0,/,0.0618*
Nc1ccccc1C(=O)OC1CSC1,/,1.1,/
CCOC(=O)[C@]1(C#N)[C@@H]2C=CC(C(C)=O)=CN2[C@@H](C(N)=O)[C@@H]1c1ccsc1,/,-3.58*,0.0493*
Clc1ccc2c(c1)C(OC1CN3CCC1CC3)c1ccccc1CS2 (configuration not stated),6.9,/,/
SMILES,Calb biofilm kill,ROMK mod,ROMK hit retest
C=CCn1c(O)c(C(CC)=NCC2CCCO2)c(=O)[nH]c1=O (configuration not stated),18.5,0.438,/
CN1CCN(c2cc(N3CCCCCC3)c(F)cc2[N+](=O)[O-])CC1,8.0,-3.57*,0.0529*
CCCCn1c(O)c(C(C)=NCCc2c[nH]c3ccccc23)c(=O)[nH]c1=O,23.7,/,/
CC1CCC(C(C)C)C(OC(=O)Cn2c(COc3ccccc3)[n+](C)c3ccccc32)C1 (configuration not stated),9.9,-8.83*,0.0374*
CCN1C(=O)C(=Cc2ccc(N3CCOCC3)o2)C(=O)N(CC)C1=S,3.8,/,0.0545*
OC(c1cccc(Cl)c1)(c1cccc(Cl)c1)C1CN2CCC1CC2 (configuration not stated),17.8,-4.52*,0.0524*
CN1C(=O)C(=Cc2ccccc2OCc2ccc(Cl)cc2)C(=O)N(C)C1=O,8.6,/,/
O=C1NC(=O)N(c2ccc3c(c2)OCO3)C(=O)/C1=C/c1ccc(N2CCCC2)o1,12.7,/,/
CC(C)OC1CCCC(O)C1CC(=O)O (configuration not stated),7.8,/,/
C[C@H]1CC[C@H]2NCCN[C@H]2C1,0.1,-0.0906,/
CC(C)OP(=O)(OC(C)C)C(NCc1ccccc1)c1ccccc1 (configuration not stated),19.5,-0.155,/
C=CC[N+]1(C)C2CCC1CC(O)C2 (configuration not stated),-10.2,/,/
CC12CC[C@H]3[C@@H](CCC4(O)C[C@H](O)CCC34/C=N/NC(=O)Cc3ccccc3)C1(O)CCC2C1=CC(=O)OC1 (some centres not stated),4.9,/,0.0855
COc1cccc(C2CC3C(=O)C=CC2N3Cc2ccccc2)c1 (configuration not stated),17.1,/,/
COC(=O)C1C=C2c3cccc4[nH]cc(c34)CC2N(C)C1 (configuration not stated),3.3,/,0.0542*
CCN1CCN(c2cc(N3CCCC3)c([N+](=O)[O-])cc2F)CC1,5.3,-0.396,/
[N-]=[N+]=NCc1cn2cccnc2n1,7.7,-0.0538,/
COC1=CCC2([N+](=O)[O-])CN(C)CC1([N+](=O)[O-])C2 (configuration not stated),7.8,/,/
CN1CCC(C)(O)C2CCCCC21 (configuration not stated),9.4,-11.1*,0.082
O=C1NC(=O)C(=Cc2ccc(Sc3ccccc3)o2)C(=O)N1,17.9,/,/
CN1C(=O)/C(=C/c2ccc(N3CCCCCC3)o2)C(=O)NC1=S,10.3,-0.383,/
O=C(/C=C/c1c[nH]c2ccccc12)c1c(O)n(CCc2ccccc2)c(=O)[nH]c1=O,14.9,/,0.04*
CN1c2ccccc2Oc2ccccc21,11.6,/,/
Cc1ccccc1NC1(C#N)CCCCC1,21.5,1.1,/
Cc1cc(C=C2C(=O)NC(=O)NC2=O)c(C)n1-c1cccnc1,12.6,/,/
SMILES,Calb biofilm kill,ROMK mod,ROMK hit retest
C#CCOc1cc(C2C3=C(COC3=O)Nc3cc4c(cc32)OCO4)ccc1OC (configuration not stated),15.3,3.47*,0.0862
Cc1ccc(OCC(=O)N2CCN(C3CCC(c4ccccc4)CC3)CC2)cc1 (configuration not stated),5.8,-1.55,/
CN1C(=O)C(=Cc2ccc(N3CCOCC3)o2)C(=O)N(C)C1=S,16.3,/,/
CCn1cc(CN2CCCC(C(=O)c3sccc3C)C2)cn1 (configuration not stated),11.9,/,/
COc1ccc(-c2cc(-c3ccccc3)[n+](C)c(-c3ccccc3)c2)cc1,13.7,-0.821,/
N=Cc1c(O)n(-c2ccc(C34CC5CC(CC(C5)C3)C4)cc2)c(=O)[nH]c1=O,6.3,-1.18,/
CC[n+]1c(SC)ccc2cc(OC)ccc21,12.8,/,/
CC(=O)OC1(c2ccccc2)CCN(C2CCCCC2)CC1C (configuration not stated),12.0,/,/
CCOC(=O)c1cc2c(cn1)[nH]c1ccccc12,10.1,/,?
CC(=O)O[C@]1(c2ccccc2)CCN(C)[C@H]2CCCC[C@@H]21,8.4,-0.755,/
CCN(c1ccc(C(O)(C(=O)OC)C(F)(F)F)cc1)S(=O)(=O)c1ccc(C)cc1 (configuration not stated),/,-1.52,/
